Screens deposited in PubChem BioAssay by several laboratories.
This is a sample that favours compounds with a hit; in the whole collection about 2.9% have one here.
IMP-1 inh = inhibitors of Pseudomonas aeruginosa IMP-1 metallo-beta-lactamase. 0.45% of 290,000 active. purified IMP-1, nitrocefin hydrolysis, epi-absorbance fluorescence. inhibition, % at 5.6 µM. AID 1556;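 active = inhibition above the mean plus 3 SD of all compounds in the same screening run, cut at about 4.5% in these data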
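System: purified recombinant IMP-1 beta-lactamase. Medium: Zinc- and detergent-supplemented HEPES buffer, pH 7.1. Compound: one 5.6 µM dose […]. Schedule: 15 min preincubation plus 25 min reaction at 25 °C. Technique: Epi-absorbance fluorescence, 480 nm excitation, 530 nm emission.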
VIM-2 inh = blocks Pseudomonas aeruginosa VIM-2 metallo-beta-lactamase | inhibition, % at 5.6 µM | AID 1527 | purified VIM-2, nitrocefin hydrolysis, epi-absorbance fluorescence | 0.89% of 290,000 active;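 active = inhibition above the mean of all tested compounds plus 3 SD, cutoff set per screening run, cut at about 7.5% in these data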;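 note: red hydrolysis product quenches plate fluorescence so inhibitors raise well fluorescence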
PolyA inh = blocks polyadenylation in yeast reporter cells. S. cerevisiae SKY197-pL101 polyadenylation reporter, beta-gal luminescence; efflux-impaired pdr1/pdr3 knockout yeast; score 100 = 6 SD above DMSO. activity score, % at 12 µM. 0.02% of 300,000 active. AID 1875;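 active = lowest replicate activity score at least 50, where 100 means six control SD above control mean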;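 note: yeast exposed to compound for 9 h at 30 °C; higher score means more reporter readthrough which indicates perturbed polyadenylation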
Mot1-301 SUMO = inhibitors of SUMOylation pathway: yeast Mot1-301 growth rescue; 1% of 320,000 active; growth rescue, % at 18.8 µM; S. cerevisiae Mot1-301 growth rescue, ATP luminescence, 38.5C; percent above DMSO median, 100 means doubled;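 active = every valid replicate shows activation above 250% relative to neutral control wells; inactive = the rest, any valid replicate at or below 250%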
NALP1 inh = NALP1 inhibition; S. cerevisiae NALP1/ASC/caspase-1 growth, X-gal OD620, 72 h; inhibition, % at 10 µM; 0.61% of 280,000 active; AID 2071; in the data active = inhibition mostly above about 24%, no sharp cut-off; inactive = mostly below about 32%
NALP3 yeast inh = NALP3 inhibition in yeast | AID 2825 | inhibition, % at 10 µM | Yeast reconstituted NLRP3/ASC/caspase-1, beta-gal luminescence, 24 h | 0.39% of 330,000 active;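 active = inhibition of 50% or more; inactive = inhibition below 50%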
A number is an active result; 0 = inactive; - = no result shown; ! = repeats disagree.

SMILES	IMP-1 inh	VIM-2 inh	PolyA inh	Mot1-301 SUMO	NALP1 inh	NALP3 yeast inh
CCOc1ccc(S(=O)(=O)N2CCCCC2)cc1NC(=O)CN1C(=O)NC(C)(C2CC2)C1=O (stereo not drawn)	-	-	-	0	-	0
Oc1c(Br)cc(Br)cc1CNc1ccccn1	0	0	0	288	0	0
CC1=C(C(=O)OCC2CCCO2)C(c2ccc(F)cc2)NC(=O)N1 (stereo not drawn)	0	0	-	0	41	0
O=C(NCc1ccc(F)cc1)C1CCCN(C(=O)Nc2ccc(F)cc2)C1 (stereo not drawn)	0	0	0	0	0	0
CC(=O)n1cc([C@@H]2C=C(C(=O)O)O[C@H](OCc3ccc(CO)cc3)C2)c2ccccc21	0	8.8	0	0	0	0
COC(=O)C1(C(C[N+](=O)[O-])c2ccc(C)cc2)C(=O)NCC1c1ccco1 (stereo not drawn)	0	0	0	0	46	0
Cc1cc(=O)oc2cc(OCC(O)Cn3ccnc3)ccc12 (stereo not drawn)	0	10	0	0	0	0
CC1CCN(CC(=O)Nc2ccc3c(c2)OCO3)CC1	-	-	-	-	-	0
Cc1nn(S(=O)(=O)c2cccc([N+](=O)[O-])c2)c(C)c1Br	0	0	-	0	0	0
O=C(Nc1ncc2c(n1)-c1ccccc1CC2)c1ccc(Cl)cc1	23.6	0	0	0	0	0
COc1ccc(NC(=O)CC(Cc2ccccc2)C(=O)O)cc1 (stereo not drawn)	0	0	0	282.2	0	0
CCn1nnc(NC(=O)c2ccc([N+](=O)[O-])o2)n1	0	0	0	0	0	0
Cc1c(Br)cccc1NC(=O)c1sccc1-n1cccc1	0	0	0	-	44	0
COc1cc(CNCCCN2CCOCC2)cc(Br)c1OCC(=O)N1CCCCC1	0	0	0	0	30	0
O=C(OCC(=O)N1CCN(C(=O)c2ccco2)CC1)c1cc(-c2ccccc2)nc2ccccc12	0	11	0	0	0	0
Cc1ccc(S(=O)(=O)N2CC3CCCC2C3)cc1 (stereo not drawn)	0	0	0	0	0	0
CCOC(=O)CNC(c1ccccc1)c1cc(Br)ccc1NC(=O)CCN1CCOCC1 (stereo not drawn)	0	0	0	0	98.1	0
CS(=O)(=O)c1cccc(-c2csc(N3CCC(C(N)=O)CC3)n2)c1	-	-	-	0	-	0
CC(C)NC(=O)CC1(C(=O)NCc2ccc(Cl)cc2)CCCC1	0	0	0	302	0	0
O=C(/C=C/c1ccccc1)NC(=S)Nc1ccccc1	0	0	0	0	0	0
CCOc1ccc2c(c1)C(c1cccs1)=NNC(c1cccnc1)=N2	0	0	0	0	30	0
Cc1ccc(O)c(-c2cc(-c3cccc(Br)c3)n[nH]2)c1	0	0	0	280	0	0
COCCC(=O)N1CCCC(CNS(=O)(=O)c2ccc(OC)cc2)C1 (stereo not drawn)	0	0	0	-	0	0
COc1ccccc1[C@@]1(C)ON(c2ccccc2C(F)(F)F)C1=O	-	-	-	326.5	-	0
O=C(N/N=C/c1cc(Br)cc(Br)c1O)c1ccncc1	0	0	0	0	0	0
SMILES	IMP-1 inh	VIM-2 inh	PolyA inh	Mot1-301 SUMO	NALP1 inh	NALP3 yeast inh
COc1cc(CCC(=O)Nc2ccc(C)c(S(=O)(=O)N3CCCCCC3)c2)cc(OC)c1OC	-	-	-	0	-	0
C=CCOc1ccc(C(=O)Nc2ccccc2C(=O)NCc2cccnc2)cc1	0	0	0	0	0	0
COc1ccc(C(=O)c2c(NC(C)=O)sc3c2CCN(C(=O)OC(C)(C)C)C3)cc1	0	0	0	0	44	0
Cc1ccc(CSc2nc3ccccc3c(=O)n2C)cc1	0	0	0	0	0	0
C=CCN(CC=C)C(=S)NC(=O)c1ccc(-c2ccccc2)cc1	0	0	0	0	39	0
CCOC(=O)Cc1csc(NC(=O)Cc2ccc(Br)cc2)n1	0	0	0	0	35	0
CS(=O)(=O)N1CCN(c2ccccc2NC(=O)C(c2ccccc2)c2ccccc2)CC1	0	0	0	0	43	0
CC(=O)c1cccc(NC(=O)CSc2nnc(-c3ccncc3)o2)c1	-	-	-	0	-	0
CCN1C(=O)c2cccc3c(S(=O)(=O)N(C(C)=O)c4ccc(OC(C)=O)cc4)ccc1c23	-	-	-	0	-	0
Cn1c(=O)c([N+](=O)[O-])c(NCCCn2ccnc2)c2ccccc21	0	7.9	0	0	0	0
O=C(NCCCCNCCCNC(=O)c1ccccc1)c1ccccc1	-	-	-	-	-	0
O=C(NNc1ccccc1)C(=O)NNS(=O)(=O)c1ccc([N+](=O)[O-])cc1	0	0	0	368	0	0
C=C(C)COc1ccc2c(C)c(CC(=O)N3C[C@H]4C[C@@H](C3)c3cccc(=O)n3C4)c(=O)oc2c1C	0	0	0	0	0	0
c1ccc(CSc2ccc3nnc(-c4ccccn4)n3n2)cc1	0	10.8	0	0	0	0
CCNS(=O)(=O)c1ccc(C(=O)OCc2cc(=O)oc3cc(OC)ccc23)cc1	0	0	0	0	0	0
CC(=O)Nc1ccc(NC(=O)CSc2nc3nc(-c4cccs4)cc(C(F)(F)F)c3c(=O)[nH]2)cc1	0	0	0	0	-	0
Cc1ccc(-c2nc(CS(=O)(=O)CC(=O)NCCN3CCCC3)c(C)o2)cc1	0	0	0	0	0	0
CC1(C)N=C(N)NC(Nc2ccccc2Cl)=N1	0	0	0	0	0	0
COc1ccccc1CNC(=O)COC(=O)C1CCN(c2ccc(C(F)(F)F)cn2)CC1	-	-	0	0	-	0
Cc1nc(SCc2nc3ccccc3[nH]2)c2oc3ccc(Br)cc3c2n1	-	-	-	0	-	0
Cc1cc([N+](=O)[O-])ccc1NC(=O)CSc1nncn1-c1ccccn1	0	0	0	737	0	0
CCOc1ccc(OCCCCN(C)C)cc1	35	0	0	0	0	0
COc1ccc(/C=N/n2c(SC)nnc2-c2ccccc2)c(OC)c1OC	0	23.5	-	-	0	-
Cc1ccc(C)c(N2CCN(C(=O)c3ccc(N4CCCC4=O)cc3)CC2)c1	0	0	0	0	0	0
Cc1cc(C)cc(NC(=O)CSc2nc(CSc3ccc(Cl)cc3)cc(=O)[nH]2)c1	0	0	0	0	34	0
Cc1cc(C)cc(N(C(=O)c2csnn2)C(C(=O)NC(C)(C)C)c2cccnc2)c1 (stereo not drawn)	0	0	0	0	23	0
Cc1ccsc1/C=C(\C#N)C(=O)NCCCN1CCOCC1	0	0	0	0	0	0
COc1cccc(-c2cc(C(=O)NCc3ccco3)no2)c1	0	0	0	0	29	0
O=C(Cn1nc(-c2ccc(Cl)cc2)c2ccccc2c1=O)NCC1CCCO1 (stereo not drawn)	0	0	0	333	0	0
